Compound activity: PubChem BioAssay, The Scripps Research Institute Molecular Screening Center
LYPLA1 counter – blocks human lysophospholipase 1, a PME1 counter-screen. recombinant LYPLA1, FP-Rh probe fluorescence polarization. inhibition, % at 5.9 µM. 0.16% of 320,000 active;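 active = inhibition above the mean of all tested compounds plus 3 SD, set per campaign, cut at about 14% in these data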;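 also: inhibitors block serine hydrolase probe labeling of LYPLA1 so polarization falls; 0% = enzyme with DMSO and 100% = wells lacking LYPLA1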
Fam108B counter – Fam108B inhibition, counter-screen for RBBP9 inhibitors; recombinant Fam108B, FP-Rh probe fluorescence polarization; inhibition, % at 9.51 µM; 0.33% of 300,000 active; AID 1947;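 active = inhibition above the screen mean inhibition plus 3 SD, computed separately per campaign, cut at about 18% in these data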;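 also: inhibitors lower polarization as less probe binds the enzyme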
proCasp3 act – procaspase-3 (human) activation | activation, % at 8.5 µM | AID 463141 | P42574 | 0.11% of 330,000 active | recombinant procaspase-3 D3A, Ac-DEVD-pNA absorbance 405 nm;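 active = activation above the mean of all tested compounds plus 3 SD, cut at about 21% in these data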;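 also: 0% = DMSO alone and 100% = DMSO wells spiked with extra 5 µM PC-3 D3A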
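Test system: Procaspase-3 D3A mutant, all three cleavage aspartates alanine | Dosing: Single dose, 8.5 µM nominal compound, 0.8% DMSO | Schedule: 1 h preincubation, 2 h reaction | Technique: 405 nm absorbance of p-nitroaniline, reads at 0 and 120 min | Repeats: One well per compound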
LYPLA2 counter – counter-screen for PME1 inhibitors: inhibitors of human LYPLA2; recombinant LYPLA2, FP-Rh probe fluorescence polarization; inhibition, % at 5.9 µM; 0.38% of 320,000 active; AID 2177;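 active = inhibition above the screen-wide mean plus 3 SD, limit set per campaign, cut at about 26% in these data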;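 also: 0% = LYPLA2 with DMSO and 100% = wells lacking LYPLA2 enzyme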
PME-1 inh – PME-1 (human) inhibition | recombinant PME-1, FP-Rh probe fluorescence polarization | Q9Y570 | 0.53% of 320,000 active | AID 2130 | inhibition, % at 5.9 µM;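 active = inhibition above the campaign mean of all compounds plus 3 SD, cut at about 26% in these data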;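 also: competitive labeling of PME-1 active site by serine hydrolase directed probe; 0% = PME-1 with DMSO and 100% = wells lacking PME-1 enzyme; inhibitors block probe labeling so polarization falls and inhibition rises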
Target sequence (Q9Y570 whole entry, looked up): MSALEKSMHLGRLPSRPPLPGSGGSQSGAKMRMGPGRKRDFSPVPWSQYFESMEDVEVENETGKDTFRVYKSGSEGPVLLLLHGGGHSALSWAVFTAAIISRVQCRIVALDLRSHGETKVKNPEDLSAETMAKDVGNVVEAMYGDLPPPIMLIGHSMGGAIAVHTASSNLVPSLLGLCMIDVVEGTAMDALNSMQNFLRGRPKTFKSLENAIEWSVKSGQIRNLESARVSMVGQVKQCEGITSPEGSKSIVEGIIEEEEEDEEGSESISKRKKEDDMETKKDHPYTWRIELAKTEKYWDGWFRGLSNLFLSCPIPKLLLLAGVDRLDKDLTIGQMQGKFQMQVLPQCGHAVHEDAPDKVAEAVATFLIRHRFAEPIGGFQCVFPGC
procasp7 counter – counter-screen for procaspase-3 activators: activators of human procaspase-7; P55210; recombinant procaspase-7, Ac-DEVD-pNA absorbance 405 nm; D23A/D198A/D206A triple mutant, cannot self-cleave; scale: DMSO 0, 5 µM enzyme 100; activation, % at 8.5 µM; 0.093% of 330,000 active;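 active = percent activation above the screen-wide mean plus 3 SD, cut at about 25% in these data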
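Test system: Procaspase-7 triple mutant (PC-7 D3A). Also added: Ac-DEVD-pNA substrate, 400 µM as added. Schedule: 1 h enzyme–compound preincubation and 2 h substrate reaction, both 25 °C. Signal: p-Nitroaniline absorbance at 405 nm, read at 0 and 120 min. Control set: low DMSO alone, high DMSO plus 5 µM PC-7.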
Fam108b confirm – confirmation of mouse Fam108b serine hydrolase inhibitors. shares compounds with Fam108B counter. AID 1978. 44% of 930 active. inhibition, % at 9.51 µM. recombinant Fam108b, FP-Rh probe fluorescence polarization;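 active = inhibition above a limit from the primary screen, the mean over all compounds plus 3 SD, cut at about 19% in these data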;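 also: 0% = median of active Fam108b wells and 100% = catalytically dead S170A mutant; inhibitors free the probe so polarization falls as inhibition rises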
Fam108b inh – inhibits mouse Fam108b in gel-based ABPP | shares compounds with Fam108B counter | inhibition, % at 20 µM | recombinant Fam108b, fluorophosphonate probe | 44% of 260 active; in the data active = inhibition above about 40%
LYPLA1 conf – counter-screen for PME1 inhibitors: confirmation of human LYPLA1 inhibitors. AID 2233. shares compounds with LYPLA1 counter. recombinant LYPLA1, FP-Rh probe fluorescence polarization. 69% of 480 active. inhibition, % at 5.9 µM;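 active = mean inhibition across replicates above the hit cutoff set in the primary screen, cut at about 15% in these data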;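 also: loss of FP-Rh probe labeling of LYPLA1 seen as lower polarization; 0% = LYPLA1 with DMSO and 100% = wells lacking LYPLA1 enzyme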
LYPLA2 conf – LYPLA2 (human) inhibition, confirmation counter-screen | AID 2232 | shares compounds with LYPLA2 counter | recombinant LYPLA2, FP-Rh probe fluorescence polarization | inhibition, % at 5.9 µM | 72% of 1,100 active;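 active = mean inhibition across replicates above the hit cutoff set in the primary screen, cut at about 26% in these data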;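 also: blocked labeling of the enzyme by serine hydrolase FP-Rh probe lowers polarization; 0% = enzyme with DMSO and 100% = wells lacking LYPLA2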
* marks the source's active call; other numbers are inactive results; x = not tested or not shown. Sampled rows, rich in hits. Any-hit rate of the full collection: about 1%.

SMILES	LYPLA1 counter	Fam108B counter	proCasp3 act	LYPLA2 counter	PME-1 inh	procasp7 counter	LYPLA1 conf	LYPLA2 conf	others
O=C(COC(=O)Cc1ccccc1)Nc1cccnc1Cl	2	1	2	-2	5	8	x	x
Cc1nonc1OCCNc1ccc([N+](=O)[O-])c2cccnc12	2	-2	-3	0	7	0	x	x
O=C(COc1ccc2ccccc2c1)N1CCN(CC2CC3C=CC2C3)CC1 (stereo not drawn)	20*	1	1	26*	1	-8	34*	25
O=[N+]([O-])c1ccc(N2CCCCCC2)c2nonc12	16*	-7	-7	-21	-23	-7	24*	x
Cc1ccccc1N1C(=O)/C(=C/c2ccco2)C(=O)NC1=S	-15	77*	-10	47*	17	-10	x	32*	Fam108b confirm=68*;Fam108b inh=70*
COC(=O)C1=C(c2ccc(F)cc2OCc2ccccc2)C[C@@H]2CC[C@H]1N2C(=O)NCc1ccc2c(c1)OCO2	-6	x	-2	-8	-11	3	x	x
O=C(COc1ccc(Cl)cc1)N1CCN(C/C=C/c2ccccc2)CC1	26*	1	-4	70*	1	2	24*	77*
CCN(CC)C(=O)c1ccc2c(c1)C1C(Cl)C(Sc3ccccc3[N+](=O)[O-])CC1C(C(=O)O)N2 (stereo not drawn)	0	47*	-18	2	14	-40	x	x	Fam108b confirm=7
O=C(COc1ccccc1)N1CCN(C/C=C/c2ccccc2)CC1	-2	-3	-1	6	1	-6	x	x
O=[N+]([O-])c1ccc(NCc2ccccc2)c2nonc12	53*	21*	-11	64*	56*	-17	36*	50*	Fam108b confirm=38*;Fam108b inh=0
C[C@]12CCC3C(CC[C@H]4C[C@H](O)CC[C@]34C)C1C[C@@H](CCCCl)[C@@H]2O (stereo partly drawn)	x	x	0	x	x	-10	x	x
Cn1ncnc2c(=O)n(C)c(=O)nc1-2	77*	78*	-9	96*	44*	-11	88*	96*
O=c1cc(C(F)(F)F)c2cc3c4c(c2o1)CCCN4CCC3	18*	12	-27	17	16	-18	9	x
C[C@]12CCC(=O)C[C@H]1CC[C@@H]1[C@@H]2CC[C@]2(C)C(=O)CC[C@@H]12	x	x	1	x	x	2	x	x
C[n+]1c(-c2ccccc2)c2cc(N)ccc2c2ccc(N)cc21	89*	104*	5	116*	116*	-6	68*	76*	Fam108b confirm=70*;Fam108b inh=40*
CCN(CC)C(=O)c1ccc(NC(=O)c2cccc(S(=O)(=O)N3CCN(Cc4ccccc4)CC3)c2)cc1	-6	-1	-1	-2	-3	5	x	x
Cc1cc2c(C(F)(F)F)cc(=O)oc2c2c1NCCC2	0	2	-12	-6	-1	-9	x	x
CN1CCc2cccc(Cl)c2CC1	0	2	-2	9	-2	7	x	x
Cc1ccccc1NC(=O)Cc1nc(COC(=O)Cc2ccccc2)cs1	40*	x	-3	47*	18	1	-2	-4
CCOP(=S)(OCC)Oc1nc(Cl)c(Cl)cc1Cl	1	x	-17	2	-6	-8	x	x
Cc1ccc2c(c1Cl)NC(C(=O)O)C1CC(Sc3ccccc3[N+](=O)[O-])C(Cl)C21 (stereo not drawn)	-1	27*	-20	-13	0	-29	x	x	Fam108b confirm=11
